According to paper PMC3220529 (The Journal of Biological Chemistry, 2011):
“Also recorded” adds a separate entry of the source.

Columns and labels:
A10A2 = assay: Peptide array of AHNAK C terminus probed with Alexa Fluor 680-A10A2; assay type: binding, rabbit; conditions: 18-residue peptides shifted by 3 residues, Alexa-A10A2 0.2 μM, 2 h, 700 nm
Procedure, shortened: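 330 spots of 18-residue AHNAK peptides (residues 4884–5890, 3-residue offset) were Fmoc-synthesized on […]. Membranes were methanol-hydrated, washed in TBS + 0.05% Tween, and blocked 1 h with skim milk. A10A2 is a rabbit S100A10(C82S)–annexin A2 hybrid made in E. coli.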

[1] = biological target: S100A10^C82S (rabbit S100A10 with Cys82 changed to Ser) (rabbit); assay: native MS
[2] = biological target: S100A10^C82S-annexin A2 hybrid protein (A10A2) (rabbit | not stated); assay: native MS
S100A10 [3] = assay type: binding, rabbit; conditions: absence of annexin A2 peptide; data not shown
[4] = biological target: T1, A10A2 hybrid protein (dimer) (Oryctolagus cuniculus, UniProt Q6SQH4, C83S); assay: Fluorescence titration of acrylodan-labeled A10A2 with AHNAK5; assay type: binding, rabbit; conditions: shifted from near 495 nm; intensity decreased; pH 7.4
Procedure, shortened: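 Rabbit S100A10(C82S)–annexin A2 hybrid was made as a GST fusion in E. coli, cleaved with PreScission, and labelled with acrylodan. 167 nM labelled protein in 20 mM Tris-HCl, 120 mM NaCl, 1 mM DTT, pH 7.4, was stirred at room temperature. Peptide was added stepwise with 2 min stirring each. Excitation 375 nm, emission 400–600 nm, ΔF at 500 nm. Duplicate titrations were globally fit 1:1 for Kd.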

[5] = biological target: S100A10-annexin A2 hybrid protein (A10A2) dimer (Oryctolagus cuniculus, UniProt Q6SQH4, C83S); assay: NMR titration; assay type: binding, rabbit; conditions: pH 7.0
S100A10-annexin A2 = S100A10-annexin A2 (Oryctolagus cuniculus, UniProt Q6SQH4, C83S); assay: Overall binding of AHNAK5 to S100A10-annexin A2; design: species or system rabbit; conditions: S100A10 without annexin A2 peptide; discussion statement
S100A10 [6] = assay: Fluorescence titration of acrylodan-labeled S100A10 with AHNAK5; assay type: binding, rabbit; conditions: absence of annexin A2 peptide
[7] = biological target: T1, A10A2 hybrid protein (dimer); assay: Isothermal titration calorimetry of AHNAK5 into A10A2; assay type: binding, rabbit
[8] = biological target: acrylodan-labeled A10A2 hybrid protein (rabbit | not stated); assay: other fluorescence titration
[9] = biological target: S100A10^C82S-annexin A2 hybrid protein (A10A2) (rabbit | not stated); assay: NMR titration
[10] = biological target: S100A10^C82S-annexin A2 hybrid protein (A10A2) (rabbit | not stated); assay: ITC
[11] = biological target: non-covalent complex of S100A10 (C82S) dimer with two annexin A2 peptides (residues 1-15) (rabbit | not stated); assay: native MS

In the case of “sequence d: AHNAK array region Asn5607–Ile5633 (NLDTSKFAGGLHFSGPKVEGGVKGGQI)”, the “A10A2 binding in peptide array (intensity, words)” value (from here on “A10A2 binding in peptide array”) (A10A2) is reported as “best interaction with A10A2”.

For “sequence h: AHNAK array region Leu5808–Glu5837 (LEGGKVKGKHGKLKFGTFGGLGSKSKGHYE)”, the “A10A2 binding in peptide array” value (A10A2) was “best interaction with A10A2”.

For “sequence e: AHNAK array region Gly5652–Gly5675; most intense spot 5652–5669 (GSGKVTFPKMKIPKFTFSGRELVG)”, the “A10A2 binding in peptide array” value (A10A2) was “best interaction with A10A2; also recorded: most intense binding at any one spot”.

For “S100A10^C82S (rabbit S100A10 with Cys82 changed to Ser) (natural protein)”, the stoichiometry N [1] was 2.

With “S100A10^C82S-annexin A2 hybrid protein (A10A2)” the stoichiometry N [2] was 2.

With “sequence a: AHNAK array region Thr4917–Gly4940 (overlapping 18-residue peptides) (TAPDVDLHLKAPKIGFSGPKLEGG)” the “A10A2 binding in peptide array” value (A10A2) was “best interaction with A10A2”.

With “sequence c: AHNAK array region Pro5220–Ile5243 (PDVDLQGPEAKIKFPKFSMPKIGI)” the “A10A2 binding in peptide array” value (A10A2) was “best interaction with A10A2”.

In the case of Ac-GKVTFPKMKIPKFTFSGREL-NH2 [AHNAK5], the “interaction with S100A10 without annexin A2, NMR” value (S100A10 [3]) is reported as “did not show an interaction between S100A10 and AHNAK5; also recorded: no evidence for interaction of AHNAK5 with S100A10 in the absence of annexin A2”, the “precipitation during titration of S100A10 with AHNAK5” value (S100A10 [3]) is reported as “prone to precipitation” and the “acrylodan-A10A2 fluorescence maximum upon addition of AHNAK5” value [4] is reported as 500 nm. The “A10A2 binding in peptide array” value (A10A2) was “strong interaction with A10A2”, the “exchange regime / peak doubling on AHNAK5 binding, A10A2” value ([5]; 1H-15N HSQC, 0.5 mM A10A2 (protomer), 0.25 mM AHNAK5, 35 °C) was “disappearance of peaks from S100A10 and the appearance of new resonances on the slow exchange time scale; also recorded: resonances from the annexin A2 portion of A10A2 also exhibited peak doubling” and the “stoichiometry AHNAK5 : A10A2 dimer, NMR” value ([5]; inflection point of peak intensity changes, 35 °C) was “one AHNAK5 peptide to one A10A2 dimer”. For the same molecule, the “interaction in experiments lacking annexin A2 peptide (summary)” value (S100A10-annexin A2) was “little or no observable interaction”, the “interaction with S100A10, fluorescence” value (S100A10 [6]) was “little wavelength shift, suggestive of a poor interaction” and the “entropy change” value ([7]; ITC) was “positive entropy change”. For the same molecule, the “ΔH (binding enthalpy)” value ([7]; ITC, 35 °C, pH 7.2) was -10 ± 0.096 kcal/mol, the “ΔS (entropy change)” value ([7]; ITC, 35 °C, pH 7.2) was 0.00201 kcal/mol and the “n (binding sites), ITC” value ([7]; single binding site fit, 35 °C, pH 7.2) was 1.02.

In the case of “sequence g: AHNAK array region Ala5757–Ser5780 (AEAEASSPKGKFSLFKSKKPRHRS)”, the “A10A2 binding in peptide array” value (A10A2) is reported as “best interaction with A10A2”.

In the case of “sequence b: AHNAK array region Asp4959–Pro4994; most intense spot 4968–4985 (DSPDINIEGPDVKIPKFKKPKFGFGAKSPKADIKSP)”, the “A10A2 binding in peptide array” value (A10A2) is reported as “best interaction with A10A2; also recorded: most intense binding at any one spot”.

In the case of “sequence f: AHNAK array region Ser5703–Thr5729 (SEVKLKKSKIKMPKFNFSKPKGKGGVT)”, the “A10A2 binding in peptide array” value (A10A2) is reported as “best interaction with A10A2”.

Ac-STVHEILSKLSLEGD-NH2 [annexin A2 peptide (residues 1-15)] showed a stoichiometry N (annexin A2 peptides per S100A10 dimer) [1] of 2.

Ac-GKVTFPKMKIPKFTFSGREL-NH2 [AHNAK5 peptide (AHNAK residues Gly5654-Leu5673)] was tested, and the Kd [8] was 35 nM, the Kd [9] was < 1000 nM and the stoichiometry N (AHNAK5 per A10A2 dimer) [9] was 1. It also gave a Kd [10] of 28 nM, a dH [10] of -10 kcal/mol and a stoichiometry N (AHNAK5 per A10A2 dimer) [10] of 1.02. The stoichiometry N [11] was 1 and the stoichiometry N (AHNAK5 per A10A2 dimer) [2] was 1.
